# Results from ChEMBL document CHEMBL2380211, “Conformational restriction in a series of GPR119 agonists: differences in pharmacology between mouse and human” (Bioorg Med Chem Lett, 2013).
# What was measured:
# [1] = biological target: T1, Glucose-dependent insulinotropic receptor (Mus musculus, UniProt Q7TQP3); test: Agonist activity at mouse GPR119 overexpressed in HEK293S cells assessed as change in cAMP level after 45 mins by HTRF assay; format: functional, cell-based
# T1 sequence (Q7TQP3 whole entry): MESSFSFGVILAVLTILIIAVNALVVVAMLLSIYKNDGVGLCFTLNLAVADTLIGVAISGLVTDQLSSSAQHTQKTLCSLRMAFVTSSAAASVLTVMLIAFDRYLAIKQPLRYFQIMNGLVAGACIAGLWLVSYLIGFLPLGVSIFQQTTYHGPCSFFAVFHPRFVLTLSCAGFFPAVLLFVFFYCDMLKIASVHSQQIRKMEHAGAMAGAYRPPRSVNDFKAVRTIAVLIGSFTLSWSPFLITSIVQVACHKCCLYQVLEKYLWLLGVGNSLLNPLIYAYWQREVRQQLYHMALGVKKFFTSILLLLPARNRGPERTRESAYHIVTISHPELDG
# [2] = biological target: T2, Glucose-dependent insulinotropic receptor (Homo sapiens, UniProt Q8TDV5); test: Displacement of [3H]-N-(2-fluoro-4-methylsulfonyl-phenyl)-6-[4-(3-isopropyl-1,2,4-oxadiazol-5-yl)-1-piperidyl]-5-nitro-pyrimidin-4-amine from human GPR119 overexpressed in baculovirus infected Sf21 cell membranes after 120 mins by scintillation counting analysis
# T2 sequence (Q8TDV5 whole entry): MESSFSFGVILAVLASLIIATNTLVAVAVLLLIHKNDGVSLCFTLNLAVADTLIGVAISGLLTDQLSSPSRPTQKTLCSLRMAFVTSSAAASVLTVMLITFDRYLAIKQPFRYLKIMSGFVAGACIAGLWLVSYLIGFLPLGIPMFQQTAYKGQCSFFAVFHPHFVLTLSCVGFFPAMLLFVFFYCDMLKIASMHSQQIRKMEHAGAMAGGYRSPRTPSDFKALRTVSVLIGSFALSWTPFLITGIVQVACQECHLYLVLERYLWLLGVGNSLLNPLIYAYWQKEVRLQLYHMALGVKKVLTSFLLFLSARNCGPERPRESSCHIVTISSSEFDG
# [3] = biological target: T2, Glucose-dependent insulinotropic receptor; test: Agonist activity at human GPR119 overexpressed in HEK293S cells assessed as change in cAMP level after 45 mins by HTRF assay; format: functional, cell-based
# [4] = biological target: T1, Glucose-dependent insulinotropic receptor; test: Displacement of [3H]-N-(2-fluoro-4-methylsulfonyl-phenyl)-6-[4-(3-isopropyl-1,2,4-oxadiazol-5-yl)-1-piperidyl]-5-nitro-pyrimidin-4-amine from mouse GPR119 overexpressed in baculovirus infected Sf21 cell membranes after 120 mins by scintillation counting analysis
# [5] = Half life in rat at 5 mg/kg, po; format: ADME, organism-based; set-up: dose 5 mg/kg, route oral; conditions: in vivo
# Procedure, shortened: (§1)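 Rats dosed at 2 mg/kg IV in 5% DMSO:95% hydroxypropyl beta cyclodextrin, and at 5 mg/kg orally as a 0.1% pluronic F127 suspension, both at 5 mL/kg.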
# [6] = Apparent permeability from apical to basolateral side in MDCK cells at 10 uM; format: ADME, cell-based, Canis lupus familiaris; conditions: dog
# Procedure, shortened: (§2)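 Compound incubated at 10 µM with cultured MDCK epithelial cells. Apparent permeability measured in both directions, A-B and B-A.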
# [7] = Aqueous solubility of the compound in phosphate buffer at pH 7.4 at 25 degC after 24 hrs by LC-UV analysis; format: physicochemical
# Mus musculus = test: Antidiabetic activity in C57BL6/JAX mouse assessed as reduction in blood glucose AUC at 50 mg/kg administered 30 mins prior to glucose challenge measured up to 90 mins by OGTT relative to control; format: functional; set-up: scale not given: the % may be the effect or the level left
# Procedure, shortened: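 C57BL6/JAX mice given compound at 50 mg/kg, 30 min before a 2 g/kg oral glucose load. Blood glucose followed to 90 min. Value is the % reduction in blood glucose AUC.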
# [8] = Oral bioavailability in rat at 5 mg/kg; format: ADME, organism-based; conditions: in vivo; procedure, shortened: as §1
# Cytochrome P450 3A4 = Cytochrome P450 3A4 (Homo sapiens, UniProt P08684); test: Inhibition of CYP3A4 (unknown origin); format: ADME
# Cytochrome P450 3A4, sequence (P08684 whole entry): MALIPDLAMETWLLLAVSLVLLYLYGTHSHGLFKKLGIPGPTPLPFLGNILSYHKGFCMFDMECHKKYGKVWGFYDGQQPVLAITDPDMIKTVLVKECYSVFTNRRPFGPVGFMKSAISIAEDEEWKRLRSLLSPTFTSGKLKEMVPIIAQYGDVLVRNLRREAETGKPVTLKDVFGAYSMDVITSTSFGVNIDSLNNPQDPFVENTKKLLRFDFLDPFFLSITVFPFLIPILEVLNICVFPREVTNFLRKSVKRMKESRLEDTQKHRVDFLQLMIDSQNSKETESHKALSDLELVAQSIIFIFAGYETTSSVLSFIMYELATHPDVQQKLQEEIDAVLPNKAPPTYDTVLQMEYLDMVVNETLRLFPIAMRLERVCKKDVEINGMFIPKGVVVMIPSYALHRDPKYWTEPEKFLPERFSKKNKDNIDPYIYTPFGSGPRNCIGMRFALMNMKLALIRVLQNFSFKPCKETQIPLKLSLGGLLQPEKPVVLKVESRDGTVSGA
# [9] = Plasma clearance in rat at 2 mg/kg, iv and 5 mg/kg, po; format: ADME, organism-based; procedure, shortened: as §1
# [10] = 1-octanol-aqueous phosphate buffer distribution coefficient, log D of the compound at pH 7.4 after 30 mins by shake-flask method; format: physicochemical
# Procedure, shortened: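 Partition of compound between 1-octanol and aqueous phosphate buffer, pH 7.4.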
# [11] = Half life in rat at 2 mg/kg, iv; format: ADME, organism-based; set-up: dose 2 mg/kg, route intravenous; conditions: in vivo; procedure, shortened: as §1
# Cytochrome P450 1A2 = biological target: T3, Cytochrome P450 1A2 (Homo sapiens, UniProt P05177); test: Inhibition of CYP1A2 (unknown origin); format: ADME
# T3 sequence (P05177 whole entry): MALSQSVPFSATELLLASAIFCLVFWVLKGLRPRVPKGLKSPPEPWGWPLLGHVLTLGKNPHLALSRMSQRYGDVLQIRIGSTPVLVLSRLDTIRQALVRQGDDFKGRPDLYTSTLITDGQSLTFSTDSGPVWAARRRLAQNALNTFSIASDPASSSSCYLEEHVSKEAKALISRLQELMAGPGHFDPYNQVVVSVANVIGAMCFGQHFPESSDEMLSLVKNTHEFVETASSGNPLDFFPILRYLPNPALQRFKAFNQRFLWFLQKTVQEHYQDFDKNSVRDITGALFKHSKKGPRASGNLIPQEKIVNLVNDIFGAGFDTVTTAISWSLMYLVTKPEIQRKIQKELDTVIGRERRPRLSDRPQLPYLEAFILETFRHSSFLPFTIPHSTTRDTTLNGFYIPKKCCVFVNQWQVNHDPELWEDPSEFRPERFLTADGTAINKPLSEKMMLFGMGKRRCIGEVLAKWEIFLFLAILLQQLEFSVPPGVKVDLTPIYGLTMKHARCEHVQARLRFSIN
# [12] = Intrinsic clearance in rat hepatocytes measured per 10^6 cells; format: ADME, cell-based, Hepatocyte; conditions: read-out: CLH
# [13] = Volume of distribution at steady state in rat at 2 mg/kg, iv and 5 mg/kg, po; format: ADME, organism-based; conditions: in vivo, read-out: Vdss; procedure, shortened: as §1
# Cytochrome P450 2C9 = Cytochrome P450 2C9 (Homo sapiens, UniProt P11712); test: Inhibition of CYP2C9 (unknown origin); format: ADME
# Cytochrome P450 2C9, sequence (P11712 whole entry): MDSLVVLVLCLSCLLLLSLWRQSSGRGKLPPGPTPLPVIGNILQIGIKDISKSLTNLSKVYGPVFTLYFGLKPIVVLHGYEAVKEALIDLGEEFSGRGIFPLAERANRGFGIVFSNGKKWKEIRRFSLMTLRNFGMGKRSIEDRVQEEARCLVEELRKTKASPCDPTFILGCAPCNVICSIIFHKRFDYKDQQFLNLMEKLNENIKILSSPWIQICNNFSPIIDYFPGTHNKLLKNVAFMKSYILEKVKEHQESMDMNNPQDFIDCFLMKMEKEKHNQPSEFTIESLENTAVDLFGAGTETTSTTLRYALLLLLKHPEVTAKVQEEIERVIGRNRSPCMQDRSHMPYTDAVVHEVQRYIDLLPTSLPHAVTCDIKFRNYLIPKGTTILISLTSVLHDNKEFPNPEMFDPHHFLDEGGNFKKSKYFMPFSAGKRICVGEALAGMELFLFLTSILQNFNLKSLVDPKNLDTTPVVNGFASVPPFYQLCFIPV
# [14] = Fraction unbound in rat plasma by equilibrium dialysis method; format: ADME, cell-free
# [15] = Apparent permeability from basolateral to apical side in MDCK cells at 10 uM; format: ADME, cell-based, Canis lupus familiaris; conditions: dog; procedure, shortened: as §2
# Cytochrome P450 2C19 = Cytochrome P450 2C19 (Homo sapiens, UniProt P33261); test: Inhibition of CYP2C19 (unknown origin); format: ADME
# Cytochrome P450 2C19, sequence (P33261 whole entry): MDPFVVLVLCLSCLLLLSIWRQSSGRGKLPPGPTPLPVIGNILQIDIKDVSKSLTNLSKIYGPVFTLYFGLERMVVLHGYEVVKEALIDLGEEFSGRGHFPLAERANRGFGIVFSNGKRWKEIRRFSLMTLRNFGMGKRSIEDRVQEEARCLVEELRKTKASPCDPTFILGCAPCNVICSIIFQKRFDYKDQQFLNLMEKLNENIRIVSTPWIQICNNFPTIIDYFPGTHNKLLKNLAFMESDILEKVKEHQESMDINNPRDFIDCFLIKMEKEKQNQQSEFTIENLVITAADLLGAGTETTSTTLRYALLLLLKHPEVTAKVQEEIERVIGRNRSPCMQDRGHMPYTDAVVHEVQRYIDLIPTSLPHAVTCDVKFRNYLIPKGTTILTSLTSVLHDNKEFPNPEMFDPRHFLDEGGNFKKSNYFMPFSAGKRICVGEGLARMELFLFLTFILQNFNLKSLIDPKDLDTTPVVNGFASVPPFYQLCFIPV
# Cytochrome P450 2D6 = Cytochrome P450 2D6 (Homo sapiens, UniProt P10635); test: Inhibition of CYP2D6 (unknown origin); format: ADME
# Cytochrome P450 2D6, sequence (P10635 whole entry): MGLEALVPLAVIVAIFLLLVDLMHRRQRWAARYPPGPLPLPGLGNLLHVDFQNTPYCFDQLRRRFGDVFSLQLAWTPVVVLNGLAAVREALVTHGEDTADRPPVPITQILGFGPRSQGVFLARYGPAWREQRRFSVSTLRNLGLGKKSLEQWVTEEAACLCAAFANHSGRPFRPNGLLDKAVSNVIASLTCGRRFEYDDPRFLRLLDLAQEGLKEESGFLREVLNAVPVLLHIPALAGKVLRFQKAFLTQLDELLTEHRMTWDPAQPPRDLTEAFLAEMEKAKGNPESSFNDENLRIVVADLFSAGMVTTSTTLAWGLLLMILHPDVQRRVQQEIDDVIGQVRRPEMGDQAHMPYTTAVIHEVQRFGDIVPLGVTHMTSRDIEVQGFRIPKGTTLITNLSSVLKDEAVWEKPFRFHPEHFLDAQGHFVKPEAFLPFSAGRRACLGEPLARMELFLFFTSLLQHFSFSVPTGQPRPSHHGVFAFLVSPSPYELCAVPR
# [16] = Fraction unbound in mouse plasma by equilibrium dialysis method; format: ADME, cell-free
# [17] = AUC in rat at 2 mg/kg, iv and 5 mg/kg, po; format: ADME, organism-based; conditions: plasma; procedure, shortened: as §1
# [18] = biological target: Voltage-gated inwardly rectifying potassium channel KCNH2 (Homo sapiens, UniProt Q12809); test: Inhibition of human ERG by IonWorks assay
# Voltage-gated inwardly rectifying potassium channel KCNH2, sequence (Q12809 whole entry): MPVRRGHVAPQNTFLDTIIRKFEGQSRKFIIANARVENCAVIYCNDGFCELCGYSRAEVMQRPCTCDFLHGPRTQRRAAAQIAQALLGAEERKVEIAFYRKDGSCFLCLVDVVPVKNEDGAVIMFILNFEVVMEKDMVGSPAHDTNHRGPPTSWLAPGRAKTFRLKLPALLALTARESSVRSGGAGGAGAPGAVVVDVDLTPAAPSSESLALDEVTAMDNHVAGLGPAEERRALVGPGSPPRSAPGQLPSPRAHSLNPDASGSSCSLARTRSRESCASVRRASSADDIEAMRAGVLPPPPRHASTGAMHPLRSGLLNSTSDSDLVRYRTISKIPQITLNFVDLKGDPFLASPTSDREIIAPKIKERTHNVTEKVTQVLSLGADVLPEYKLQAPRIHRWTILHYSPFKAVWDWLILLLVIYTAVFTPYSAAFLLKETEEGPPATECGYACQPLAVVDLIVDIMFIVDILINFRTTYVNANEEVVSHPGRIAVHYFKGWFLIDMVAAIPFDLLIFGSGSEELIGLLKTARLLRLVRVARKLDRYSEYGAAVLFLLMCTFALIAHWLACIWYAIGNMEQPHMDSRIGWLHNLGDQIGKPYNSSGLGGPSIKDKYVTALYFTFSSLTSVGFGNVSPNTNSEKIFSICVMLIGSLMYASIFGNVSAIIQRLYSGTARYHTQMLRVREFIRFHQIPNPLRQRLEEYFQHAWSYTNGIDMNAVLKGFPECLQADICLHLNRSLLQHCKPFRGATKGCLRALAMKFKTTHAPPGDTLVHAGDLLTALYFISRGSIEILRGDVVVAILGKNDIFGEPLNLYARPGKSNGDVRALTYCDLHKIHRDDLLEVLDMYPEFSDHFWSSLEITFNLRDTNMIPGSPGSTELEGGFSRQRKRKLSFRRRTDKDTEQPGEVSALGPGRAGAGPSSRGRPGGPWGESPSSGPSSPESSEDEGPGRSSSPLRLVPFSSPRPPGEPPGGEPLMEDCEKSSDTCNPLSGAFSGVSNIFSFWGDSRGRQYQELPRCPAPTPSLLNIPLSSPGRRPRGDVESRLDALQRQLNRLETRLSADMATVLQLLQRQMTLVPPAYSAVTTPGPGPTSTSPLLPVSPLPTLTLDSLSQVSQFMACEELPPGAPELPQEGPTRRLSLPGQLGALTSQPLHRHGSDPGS
compound,measurement,setting,value
CC(C)c1nc(N2C3CCC2CN(c2ncc(OCc4ccncc4C#N)cn2)C3)no1,EC50,[1],45 nM
same,IC50,[2],4 nM
same,EC50,[3],11 nM
same,IC50,[4],122 nM
N#Cc1cnccc1COc1cnc(N2CC3CCC(C2)N3C(=O)OCC(F)(F)F)nc1,half-life,[5],156 min
same,EC50,[1],20 nM
same,IC50,[2],8 nM
same,EC50,[3],9 nM
same,Papp A→B at 10 µM,[6],25 ×10⁻⁶ cm/s
same,solubility at 24 h,[7],3.8 µM
same,Activity,Mus musculus,6%
same,bioavailability,[8],17%
same,IC50,Cytochrome P450 3A4,> 30 µM
same,clearance,[9],11 mL/min/kg
same,logD at 0.5 h,[10],3
same,half-life,[11],102 min
same,IC50,Cytochrome P450 1A2,> 30 µM
same,hepatocyte CLint,[12],13 µL/min/1e6 cells
same,Vd,[13],1 L/kg
same,IC50,Cytochrome P450 2C9,> 30 µM
same,IC50,[4],104 nM
same,fraction unbound,[14],0.065
same,Papp B→A at 10 µM,[15],20 ×10⁻⁶ cm/s
same,IC50,Cytochrome P450 2C19,> 30 µM
same,IC50,Cytochrome P450 2D6,> 30 µM
same,fraction unbound,[16],0.096
same,AUC,[17],2.1 µM·h
N#Cc1cnccc1COc1cnc(N2CCN(C(=O)OCC(F)(F)F)CC2)nc1,half-life,[5],126 min
same,EC50,[1],698 nM
same,IC50,[2],18 nM
same,EC50,[3],47 nM
same,Papp A→B at 10 µM,[6],32 ×10⁻⁶ cm/s
same,solubility at 24 h,[7],3.3 µM
same,Activity,Mus musculus,21%
same,bioavailability,[8],48%
same,IC50,[18],10 µM
same,IC50,Cytochrome P450 3A4,> 30 µM
same,clearance,[9],22 mL/min/kg
same,logD at 0.5 h,[10],3
same,half-life,[11],234 min
same,IC50,Cytochrome P450 1A2,> 30 µM
same,hepatocyte CLint,[12],12 µL/min/1e6 cells
same,Vd,[13],5.3 L/kg
same,IC50,Cytochrome P450 2C9,> 30 µM
same,IC50,[4],4990 nM
same,fraction unbound,[14],0.051
same,IC50,Cytochrome P450 2C19,> 30 µM
same,IC50,Cytochrome P450 2D6,> 30 µM
same,fraction unbound,[16],0.094
same,AUC,[17],4 µM·h
C[C@@H]1CN(C(=O)OC2CC(F)(F)C2(F)F)CCN1c1ncc(OCc2ccncc2C#N)cn1 (some centres not stated),EC50,[1],84 nM
same,IC50,[2],6 nM
same,EC50,[3],6 nM
same,IC50,[4],694 nM
N#Cc1cnccc1COc1cnc(N2CC3CCC(C2)N3C(=O)OC2CC(F)(F)C2(F)F)nc1 (configuration not stated),IC50,[2],9 nM
same,EC50,[3],7 nM
same,Activity,Mus musculus,3%
same,IC50,[4],65 nM
CC(C)(C)OC(=O)N1C2CCC1CN(c1ncc(OCc3ccncc3C#N)cn1)C2,IC50,[2],1 nM
same,EC50,[3],4 nM
same,IC50,[4],9 nM
CC(C)(C)OC(=O)N1C2CCC1CN(c1ncc(OCc3ccc(S(C)(=O)=O)cc3)cn1)C2,IC50,[2],3 nM
same,EC50,[3],11 nM
same,IC50,[4],5 nM
CC(C)(C)OC(=O)N1CC2CCC(C1)N2c1ncc(OCc2ccc(S(C)(=O)=O)cc2)cn1,IC50,[2],92 nM
same,EC50,[3],79 nM
same,IC50,[4],72 nM
N#Cc1cnccc1COc1cnc(N2CCN(C(=O)OC3CC(F)(F)C3(F)F)CC2)nc1 (configuration not stated),EC50,[1],252 nM
same,IC50,[2],25 nM
same,EC50,[3],20 nM
same,Activity,Mus musculus,30%
same,IC50,[4],758 nM
CC(C)c1nc(N2CCN(c3ncc(OCc4ccncc4C#N)cn3)CC2)no1,EC50,[1],242 nM
same,IC50,[2],12 nM
same,EC50,[3],19 nM
same,IC50,[4],2720 nM
C[C@@H]1CN(C(=O)OCC(F)(F)F)CCN1c1ncc(OCc2ccncc2C#N)cn1,half-life,[5],132 min
same,Papp A→B at 10 µM,[6],19 ×10⁻⁶ cm/s
same,Activity,Mus musculus,10%
same,bioavailability,[8],27%
same,clearance,[9],14 mL/min/kg
same,logD at 0.5 h,[10],3
same,half-life,[11],84 min
same,hepatocyte CLint,[12],27 µL/min/1e6 cells
same,Vd,[13],1.1 L/kg
same,Papp B→A at 10 µM,[15],10 ×10⁻⁶ cm/s
same,AUC,[17],3.2 µM·h
